PTK2B oligo ant = antagonists of Pyk2 self-association, primary screen, Q293 cells, FERM NanoBiT luminescence, HTS; active compounds read low; z-score (the deposit names both 25 µM and 10 µM); 99,000 tested, 0.83% active;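 active means Z-score of -3 or lower, scaled per plate to the spread of control and sample wells; inactive means z-score above -3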;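 further: negative z-score means lost luminescence so less FERM oligomerization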
PostGolgi ctrl = growth inhibition of yeast control strain, primary screen, counter-screen for post-Golgi transport modulator project; inhibition, % at 10 µM; efflux-deficient yeast background strain, growth absorbance A615, 16 h; 98,000 tested, 5% active; AID 738, 2007
FAK inh = FAK kinase inhibitors, primary screen, biochemical | Focal adhesion kinase 1 (Homo sapiens), Q05397 | biochemical FAK kinase activity assay | inhibition, %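 (tested at 7 µM)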 | 97,000 tested, 0.84% active | AID 727, 2007; in the data active means inhibition above about 19%
Target sequence (Q05397 whole entry, looked up): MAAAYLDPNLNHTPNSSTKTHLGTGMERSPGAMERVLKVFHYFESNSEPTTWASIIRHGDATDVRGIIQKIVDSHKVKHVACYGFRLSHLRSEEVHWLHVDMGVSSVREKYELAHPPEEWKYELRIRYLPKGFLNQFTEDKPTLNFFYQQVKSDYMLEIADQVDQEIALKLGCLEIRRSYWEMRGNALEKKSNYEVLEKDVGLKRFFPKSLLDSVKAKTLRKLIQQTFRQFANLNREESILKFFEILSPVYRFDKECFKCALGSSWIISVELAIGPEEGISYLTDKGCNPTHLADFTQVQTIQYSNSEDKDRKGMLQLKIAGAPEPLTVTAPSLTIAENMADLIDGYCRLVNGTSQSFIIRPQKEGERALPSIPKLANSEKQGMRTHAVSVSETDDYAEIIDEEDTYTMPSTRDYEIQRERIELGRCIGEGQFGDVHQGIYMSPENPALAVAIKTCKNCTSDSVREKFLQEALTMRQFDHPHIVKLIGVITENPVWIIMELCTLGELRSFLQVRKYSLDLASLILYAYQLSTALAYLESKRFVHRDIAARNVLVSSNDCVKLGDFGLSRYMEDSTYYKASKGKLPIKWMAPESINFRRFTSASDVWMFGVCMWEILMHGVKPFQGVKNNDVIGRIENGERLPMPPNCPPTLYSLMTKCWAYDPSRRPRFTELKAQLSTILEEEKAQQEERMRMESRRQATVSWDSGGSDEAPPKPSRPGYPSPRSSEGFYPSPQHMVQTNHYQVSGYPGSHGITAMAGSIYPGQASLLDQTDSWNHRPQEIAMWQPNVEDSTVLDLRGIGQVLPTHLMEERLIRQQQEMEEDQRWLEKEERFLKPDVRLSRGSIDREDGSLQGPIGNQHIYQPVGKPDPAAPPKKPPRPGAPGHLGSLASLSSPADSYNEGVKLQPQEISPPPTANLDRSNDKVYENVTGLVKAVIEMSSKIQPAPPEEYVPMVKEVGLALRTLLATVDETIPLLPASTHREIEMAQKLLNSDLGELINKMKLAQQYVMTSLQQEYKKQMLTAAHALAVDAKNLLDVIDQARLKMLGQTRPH
Calb biofilm kill = clotrimazole potentiators killing Candida biofilms, primary screen, with clotrimazole, Alamar Blue. C. albicans biofilm + clotrimazole. AID 834, 2007. inhibition, % at 6 µM. 85,000 tested, 0.14% active;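 active means inhibition above 20%; inactive means inhibition below 20%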;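 further: preformed 24 hr biofilms exposed to compound for 48 hr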
PostGolgi yeast = phenotypic screen on post-Golgi transport, primary screen. post-Golgi transport phenotypic cell assay. inhibition, % at 10 µM. 98,000 tested, 0.9% active;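 further: yeast cells grown in 1536-well plates; yeast grown about 18 h at 30C before absorbance read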
tolC growth inh = growth inhibitors of E. coli tolC mutant, primary screen, strain BW25113 ΔtolC::kan, 384-well | OD615 | growth inhibition, % at 10 µM (by protocol) | 65,000 tested, 2.2% active | AID 573, 2007;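 active means growth inhibition at or above a cutoff equal to the mean over every tested compound plus 3 SD, cut at about 60% in these data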;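 further: growth measured after 20 h incubation at 37 °C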
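Test system: tolC-deleted E. coli BW25113 | Medium: LB with kanamycin 50 µg/mL | Compound dosing: Single concentration, 10 µM final per compound | Schedule: 37 °C, 20 h exposure | Measured by: OD at 615 nm | Evaluation: Percent growth inhibition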
Hits are given with their value. Rows were chosen to be rich in hits. Some 6.9% of all compounds tested hit in one or more screens of this group. Unless noted, no stated cut-off is given here; in the data, active means inhibition above about 30%; inactive means the rest.

`CCOC(=O)C1=C(N)OC2=C(C(=O)CCC2)C12C(=O)N1c3c(ccc(C)c32)C(C)=CC1(C)C` (configuration not stated) gave PTK2B oligo ant inactive, PostGolgi ctrl inactive, Calb biofilm kill inactive, PostGolgi yeast inactive and tolC growth inh 70.0.
Screening O=C1CC(C(=O)N2CCC3(CC2)OCCO3)CN1CCc1ccccc1 (configuration not stated) returned PTK2B oligo ant inactive, PostGolgi ctrl 32, FAK inh inactive, Calb biofilm kill inactive, PostGolgi yeast inactive and tolC growth inh inactive.
For CCN1/C(=C\C=C\C2=[N+](CC)c3ccccc3C2(C)C)C(C)(C)c2ccccc21 the results were PTK2B oligo ant -3.37, PostGolgi ctrl 96.0, FAK inh inactive, Calb biofilm kill inactive and PostGolgi yeast 99.2.
CCOC(=O)[C@@]1(C#N)C(c2ccc(Cl)c(Cl)c2)[C@H](C(N)=O)N2C=C(C(C)=O)C=C[C@H]21 (some centres not stated) was read as PTK2B oligo ant inactive, PostGolgi ctrl inactive, FAK inh inactive, Calb biofilm kill inactive and PostGolgi yeast inactive.
For CC(=O)Nc1cc(C(=O)N2CCC3(CC2)OCCO3)ccc1Sc1ccc(C)cc1 the results were PTK2B oligo ant inactive, PostGolgi ctrl inactive, FAK inh inactive, Calb biofilm kill inactive and PostGolgi yeast inactive.
For CCC(=NC1CC1)c1c(O)n(C2CCCCC2)c(=O)[nH]c1=O the results were PTK2B oligo ant inactive, PostGolgi ctrl inactive, FAK inh inactive, Calb biofilm kill inactive, PostGolgi yeast inactive and tolC growth inh inactive.
CCOC(=O)C1=C(N)OC2=C(C(=O)CCC2)C12C(=O)Nc1ccccc12 (configuration not stated) was read as PTK2B oligo ant inactive, PostGolgi ctrl inactive, FAK inh inactive, Calb biofilm kill inactive, PostGolgi yeast inactive and tolC growth inh inactive.
Screening CC(C)CCOC(=O)c1c(N)n(CC2CCCO2)c2nc3ccccc3nc12 (configuration not stated) returned PTK2B oligo ant inactive, PostGolgi ctrl inactive, FAK inh inactive, Calb biofilm kill inactive, PostGolgi yeast inactive and tolC growth inh 60.
For COc1ccccc1NC1=NCCS1 the results were PTK2B oligo ant inactive, PostGolgi ctrl inactive, FAK inh inactive, Calb biofilm kill inactive and PostGolgi yeast inactive.
`COc1cc2[nH]c(=O)n(-c3cccc(Cl)c3)c(=O)c2cc1OC` gave PTK2B oligo ant inactive, PostGolgi ctrl inactive, FAK inh inactive, Calb biofilm kill inactive, PostGolgi yeast inactive and tolC growth inh inactive.
Screening CN(C)CC1CSCCC1(O)c1ccc(C(F)(F)F)cc1 (configuration not stated) returned PTK2B oligo ant inactive.
Screening Cc1ccc(S(=O)(=O)N2CC3CC(C2)c2cccc(=O)n2C3)cc1 (configuration not stated) returned PTK2B oligo ant inactive, PostGolgi ctrl inactive, FAK inh inactive, Calb biofilm kill inactive and PostGolgi yeast 33.0.
For CCOC(=O)c1c(N)n(Cc2ccco2)c2nc3ccccc3nc12 the results were PTK2B oligo ant inactive, PostGolgi ctrl 47, FAK inh inactive, Calb biofilm kill inactive, PostGolgi yeast inactive and tolC growth inh inactive.
Cc1cccc(NC2=NCCCS2)c1C was read as PTK2B oligo ant inactive, PostGolgi ctrl inactive, Calb biofilm kill inactive, PostGolgi yeast inactive and tolC growth inh inactive.
For O=C(O)C1CN2CCC1CC2 (configuration not stated) the results were PTK2B oligo ant inactive, PostGolgi ctrl inactive, FAK inh inactive, Calb biofilm kill inactive, PostGolgi yeast inactive and tolC growth inh inactive.
Screening C=CCN1C(=O)CSc2ccc(C(=O)N3CCC4(CC3)OCCO4)cc21 returned PTK2B oligo ant inactive, PostGolgi ctrl inactive, FAK inh inactive, Calb biofilm kill inactive, PostGolgi yeast inactive and tolC growth inh inactive.
`CCCCCCn1c(N)c(C(=O)NCCN2CCOCC2)c2nc3ccccc3nc21` gave PTK2B oligo ant inactive, PostGolgi ctrl inactive, FAK inh inactive, Calb biofilm kill inactive, PostGolgi yeast inactive and tolC growth inh 76.
For CC(C)(C)C(O)C(Oc1ccc(Cl)cc1)n1cncn1 (configuration not stated) the results were PostGolgi ctrl 97.6, FAK inh inactive, Calb biofilm kill inactive, PostGolgi yeast 104.0 and tolC growth inh inactive.
Cc1ccc(Cn2nnnc2CN2CCC(n3nnc4cc(C)ccc43)CC2)cc1 was read as PTK2B oligo ant inactive, PostGolgi ctrl inactive, Calb biofilm kill inactive, PostGolgi yeast inactive and tolC growth inh inactive.
`CCCCn1c(=O)c(C(=O)Nc2cnccn2)c(O)c2ccccc21` gave PTK2B oligo ant inactive, PostGolgi ctrl inactive, FAK inh inactive, Calb biofilm kill inactive, PostGolgi yeast inactive and tolC growth inh 98.8.
Cc1cccn2c(=O)c3c(nc12)N1CCC(Cc2ccccc2)CC1C1(C3)C(=O)N(C)C(=O)N(C)C1=O (configuration not stated) was read as PTK2B oligo ant inactive, PostGolgi ctrl inactive, FAK inh inactive, Calb biofilm kill inactive, PostGolgi yeast inactive and tolC growth inh 67.
CCCOC(=O)c1c(N)n(Cc2cccs2)c2nc3ccccc3nc12 was read as PTK2B oligo ant inactive, PostGolgi ctrl 48, FAK inh inactive, Calb biofilm kill inactive and PostGolgi yeast inactive.
For CC(C)OCCCNC(=O)c1c(N)n(CC2CCCO2)c2nc3ccccc3nc12 (configuration not stated) the results were PTK2B oligo ant inactive, PostGolgi ctrl inactive, FAK inh inactive, Calb biofilm kill inactive, PostGolgi yeast inactive and tolC growth inh inactive.
For CC(C)OC(=O)c1c(N)n(CC2CCCO2)c2nc3ccccc3nc12 (configuration not stated) the results were PTK2B oligo ant inactive, PostGolgi ctrl inactive, FAK inh inactive, Calb biofilm kill inactive, PostGolgi yeast inactive and tolC growth inh inactive.
For COCCCn1c(N)c(C(=O)NCCC(C)C)c2nc3ccccc3nc21 the results were PTK2B oligo ant inactive, PostGolgi ctrl 32, FAK inh inactive, Calb biofilm kill inactive, PostGolgi yeast inactive and tolC growth inh inactive.
`O=C1C2CCCN2C(c2cccnc2)N1c1ccc(Cl)c(Cl)c1` (configuration not stated) gave PTK2B oligo ant -3.12, PostGolgi ctrl inactive, FAK inh inactive, Calb biofilm kill inactive, PostGolgi yeast inactive and tolC growth inh inactive.
For c1ccc2oc(N3CCNCC3)nc2c1 the results were PTK2B oligo ant inactive, PostGolgi ctrl inactive, FAK inh inactive, Calb biofilm kill inactive, PostGolgi yeast inactive and tolC growth inh inactive.
`CCCCCn1c(N)c(C(=O)NCCN2CCOCC2)c2nc3ccccc3nc21` gave PTK2B oligo ant inactive, PostGolgi ctrl inactive, FAK inh inactive, PostGolgi yeast inactive and tolC growth inh inactive.
Screening CCN(c1ccc(C(O)(C(=O)OC)C(F)(F)F)cc1)S(=O)(=O)c1ccccc1 (configuration not stated) returned PTK2B oligo ant inactive, PostGolgi ctrl inactive, Calb biofilm kill inactive, PostGolgi yeast inactive and tolC growth inh inactive.
Screening O=c1[nH]c(=O)n(CCC2=CCCCC2)c(O)c1C=NCc1cccnc1 returned PTK2B oligo ant -3.19, PostGolgi ctrl inactive, FAK inh inactive, Calb biofilm kill inactive, PostGolgi yeast inactive and tolC growth inh inactive.
